B1: tRNA (parent)
chain: GUUCCGUUGGCGUAAUGGUAACGCGUCUCCCUCCUAAGGAGAAGACUGCGGGUUCGAGUCCCGUACGGAACG

Variants at the floor of the assay were thinned out.

Variants of B1 are the subject of this data set. Put plainly: yeast fitness relative to wild type (ratio to wild type); higher = fitter; tRNA-Arg(CCU), competitive growth, 37 C, YPD. In outline: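 The tRNA-Arg(CCU) gene variants were made by chemical synthesis with a 3% per-site mutation rate at 69 sites and inserted at the native genomic locus of Saccharomyces cerevisiae. After pooling, the strains were competed in YPD at 37°C for 24 hours in six parallel replicates. Gene amplicons from the start population and each end population were read by 100-nucleotide paired-end sequencing, and Darwinian fitness relative to wild type was taken from genotype frequency changes. Genotypes needed ≥ 100 starting reads, and estimates < 0.5 were set to 0.5.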
For C27A G58C U64G, the yeast fitness is not above 0.5. As to A15G C31A G41C G56A G58C, the yeast fitness is not above 0.5.

Regarding G23C G50C G52A, the yeast fitness amounted to 0.698. G38C C60A A70G: the yeast fitness was determined as 0.582.

With A40G C62U C66A A70C, the yeast fitness came to 0.563. With C5G C24U G56C, the yeast fitness is not above 0.5.

For the variant A21G G23A A57C A65C A70C, the yeast fitness is not above 0.5. For the variant C5U C27G U47C A70U, the yeast fitness is not above 0.5. With A15C C27A U32G the figure was 0.709; with C11U U54C G56A, not above 0.5; with U7A U8C G17A C27G C29U U32C A43C G52A, not above 0.5. Take C5G U8C A15G G18C C62U: the yeast fitness was not above 0.5. As for U16C A37G A42C G67A, the figure is not above 0.5. As for U2A C4A U13C C31A C49G A57G, the yeast fitness is not above 0.5. C34U C46G A69U: the yeast fitness was 0.576. For the variant C4A C5G U8A C30A G67C, the yeast fitness is not above 0.5.

In the case of A20U U28G U32G C34G C66U, the yeast fitness was not above 0.5. As to G6C A14G A20C U47C U64A G67A, the yeast fitness is not above 0.5. As for U13G A45U C55G, the yeast fitness is not above 0.5. Regarding C11G A20U C29A C30U C46G, the yeast fitness was not above 0.5. For the variant G12C C29U G51A G56A G63C, the yeast fitness came out at 0.574.

Turning to G17C A36G C66U A69C, the yeast fitness turned out to be 0.803. Take C27U C33G C34G G44A G50A G52A A65U: the yeast fitness was not above 0.5. U7A C29A G58A C61G A70U: the yeast fitness is 0.665. On to A14C G48C, for which the yeast fitness was determined as 0.658. Turning to U16A G52A A57C C66U, the yeast fitness is not above 0.5. With U8A C11U U47G, the yeast fitness is not above 0.5. As for G41C A69U A70U, the figure is 0.629; as for A43U U47G U53G A69U, not above 0.5; as for A15U U16G C55A A57C U59C A65G, not above 0.5. On to A21U G52A G58A, for which the yeast fitness is not above 0.5. Regarding A42C G48C G67A, the yeast fitness turned out to be 0.574. For C5G C34A G39C G52A G58A, the yeast fitness was found to be 0.532. For G6A G9C C31U, the yeast fitness was not above 0.5. As to U16A A21U G23C U47C, the yeast fitness was not above 0.5. On to C4A A20G G48A A69C, for which the yeast fitness is not above 0.5. With C22U U35C C55A A65G C66U the figure was not above 0.5; with C11G U16G G38C G68A, not above 0.5; with U16A G23C C29U C31G, not above 0.5. Regarding U16C C24G G44A C60U G67C, the yeast fitness was not above 0.5. For G10A C24U A36C A69C, the yeast fitness is 0.534.

As to C24A U26G A43C C62G G63A C66G A69G, the yeast fitness stood at 0.531. Take G6A C34A C46U A65C: the yeast fitness is not above 0.5. As for A37U C61U, the figure is 0.771; as for G50A C60G, 0.748; as for G50A U54G, 0.559. Consider C31U C34G C49U G52A, for which the yeast fitness was 0.725. As for C24G A36C C55U, the figure is not above 0.5; as for G17C G39C G63A, not above 0.5.

As to A43G C60U C62U A70C, the yeast fitness was not above 0.5.

On to U3A C30G A45G C46G G52C G68C, for which the yeast fitness is not above 0.5. Turning to C24G A37G C61U, the yeast fitness is not above 0.5. As for U32G C46A C66U, the figure is 0.538; as for C5G C27U G51A, not above 0.5; as for U7A C27U U28C, not above 0.5. Take C5U G50C G51C G56C G67A: the yeast fitness is not above 0.5. Turning to G17C C31A C60A A65U, the yeast fitness was determined as 0.532. On to U7G A40C G67C, for which the yeast fitness is not above 0.5.

With A36U A65G, the yeast fitness amounted to 0.673.

As to C4A C46G C60G, the yeast fitness is not above 0.5. As for A15G C27U U28C, the yeast fitness was 0.731.

As to G10A A20U A70C, the yeast fitness was 0.579. With C4U G25A U54A the figure was not above 0.5. As for U19A A21G A43C G51C, the figure is not above 0.5. Regarding C34U U54A, the yeast fitness is not above 0.5. On to A36C A45C U54A A57C, for which the yeast fitness worked out at 0.538. Regarding C5A A14G C24G C31U A43G, the yeast fitness is not above 0.5.

Turning to C33G G48A, the yeast fitness was determined as 0.629.

C4A G6A A65G: the yeast fitness came out at 0.56. In the case of C5U A36U A70U, the yeast fitness turned out to be 0.628.

C4U U8C C27G A45C U47C C55U: the yeast fitness is not above 0.5. For the variant C62G G68C A70G, the yeast fitness is not above 0.5. As to A14G A45C, the yeast fitness was determined as 0.718.

In the case of U53A C55G, the yeast fitness was 0.588.

C24G G25C C30G U32C A70C: the yeast fitness was 0.533. Consider A37G U53G, for which the yeast fitness is not above 0.5. On to C49G C55A C60U C66A, for which the yeast fitness is not above 0.5.

A40C C62A: the yeast fitness was 0.651. G51C C61G A70C: the yeast fitness worked out at 0.542. With U3G U8A C31A A69C A70G, the yeast fitness was not above 0.5. As for G44A G63C, the figure is 0.826; as for C11A U19G, 0.669; as for C5G C30G G67A A70U, not above 0.5. As to C30U C33G, the yeast fitness is 0.691. As to G6A C27G G38C, the yeast fitness is not above 0.5. As for A14G C22G U26C C31G, the yeast fitness was 0.615. With U8C U28A A37G G41C, the yeast fitness is not above 0.5.

Turning to C31G A40U C60G G67A, the yeast fitness was not above 0.5. On to C11U C30A U35A G38A C61G, for which the yeast fitness was not above 0.5. As for A14C C29G, the yeast fitness is not above 0.5. Consider A20G C55G C61U, for which the yeast fitness worked out at 0.534. For C24G A40C, the yeast fitness came out at 0.601. Consider C24G U35A G48C, for which the yeast fitness was not above 0.5. Take C4U A15C C46U: the yeast fitness came to 0.7.

As to C30U U47C C66U, the yeast fitness is 0.577. With G51A G58C the figure was 0.901; with U13A C29U C31U G50C, 0.508; with C49U C61A, 0.57. For A21U C22U G48C A65G, the yeast fitness was not above 0.5. Regarding G6A A20C G23C C27A, the yeast fitness was not above 0.5. With C5A U16A C22G A37U the figure was 0.717; with G18C C30G C46U G48A U54G, not above 0.5.

On to U7A C30U G39A A40G G67A, for which the yeast fitness is not above 0.5.

In the case of C22U A36C, the yeast fitness was 0.616.

In the case of G23A C24U C61U, the yeast fitness was 0.64. For the variant A43G U64A A69U, the yeast fitness amounted to 0.648.

With U3C C5A G17A A42G U64A, the yeast fitness was not above 0.5. With A15U C29A A43C G50C the figure was not above 0.5; with C5U U32G A36U, not above 0.5; with A14G U19C A21U, 0.503. For the variant C4U C22G U28C U59C, the yeast fitness was not above 0.5. With G10C C27U A40U A45U G48A C55U C66U, the yeast fitness was 0.591. As for C24U G48A, the figure is 0.915; as for U7A C34G A70U, not above 0.5; as for A15G A20C C29G G67A, not above 0.5. As for G12A C24U C55G A70U, the yeast fitness amounted to 0.531. U2A A21G C46G U54C: the yeast fitness was not above 0.5.

G12C C62G C66U: the yeast fitness is not above 0.5. For the variant U2A C11U A69U, the yeast fitness was determined as 0.648.

As to G12C C29U G58U C61U, the yeast fitness is not above 0.5.

Turning to U2C G67U, the yeast fitness was 0.81. On to C5U U13A C46A C62U C66U, for which the yeast fitness was not above 0.5. Turning to C24G A70C, the yeast fitness is 0.666. As for U28G A69U, the yeast fitness came out at 0.789. Turning to C24U C33U C34A, the yeast fitness worked out at 0.555.

In the case of U3C G18C C30U A36U C55A, the yeast fitness is not above 0.5. Turning to C22G U28A C31G A45G C55A G68C, the yeast fitness was not above 0.5.

Take C24G A42U C49U: the yeast fitness is not above 0.5. With C34U A37G the figure was 0.538. With C5U C24U G41C the figure was not above 0.5; with C5U C11U A15C C29A C30A A36U G38C C61U C66A, not above 0.5.

As for U3C C4G G12C, the yeast fitness was found to be 0.687. C31A A43G A65G: the yeast fitness came to 0.702. In the case of A14U U16A C31G U47C G68C, the yeast fitness is not above 0.5. As to A21C A43G G58A, the yeast fitness came out at 0.892.

As for U32C A37C A57U, the yeast fitness is not above 0.5. As for G18C C24U C29G C30G, the figure is 0.593; as for G6A C33G C34G C60A A69U, not above 0.5; as for G9C U26C U54G, not above 0.5.

In the case of A45G U47C, the yeast fitness came out at 1.01. On to U2G C4A U16C C31U A70U, for which the yeast fitness is not above 0.5. Regarding G6A C11A A57C G68A, the yeast fitness was found to be 0.549.

For G17C U19A C49G, the yeast fitness stood at 0.517. With U7G A21U A40G G67A the figure was not above 0.5; with U8G U32C C66U, not above 0.5; with C22U C31A A37C U47C G67A, not above 0.5. Take C11U G17C A20C: the yeast fitness was not above 0.5. As to C49U U54C A70C, the yeast fitness is 0.617. For the variant C4A C31A C33G U47A, the yeast fitness is not above 0.5. Consider C4U C5A A40C G68C, for which the yeast fitness is not above 0.5. With A15G C31G U47G C49G, the yeast fitness is 0.545. U32G: the yeast fitness was found to be 0.664. Regarding C24U G50A A65U, the yeast fitness was found to be 0.569. As to A21U C27G A36U G39C, the yeast fitness was not above 0.5. G18A G50C C55G C62A: the yeast fitness is 0.561.

Take U7A A15G G23A G25A A69C: the yeast fitness is not above 0.5. Regarding U53C G56A, the yeast fitness came to 0.802. With C22U C55U G67C the figure was not above 0.5; with G39C C49A G51A, not above 0.5. With C11G C31G A42U A65C the figure was 0.602; with U3C C34A G44A G52A C55U, 0.562; with U13C U53A, 0.674. As for U8G C33G U54A U59A G67A, the figure is not above 0.5; as for C11U A21G U35C, 0.538; as for C5G C22G G39C A57U, 0.723. For A36U G63A, the yeast fitness was 0.672.

With C31U A40G G48C, the yeast fitness amounted to 0.559.

The record behind these values is the RNAGym collection of RNA variant scans (doi:10.1126/science.aae0568).
